The record followed here is ChEMBL document CHEMBL4513216, “Probing the Open Global Health Chemical Diversity Library for Multistage-Active Starting Points for Next-Generation Antimalarials” (ACS Infect Dis, 2020).

Each structure is given as a SMILES string.

This data set in a line: Toxicity liver stage against HepG2, at 10uM. Format: cell-based. Set-up: test concentration 10 uM, cell line HepG2-A16-CD81EGFP. As to conditions: human, HepG2-A16-CD81EGFP cells; read-out: INHIBITION
Summed up:
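Uninfected HepG2-A16-CD81EGFP cells, 3 × 10^3 per well, 1536-well, plated on prespotted compound at 10 μM final, parasite-free screening media added to match infected plates; puromycin 10 μM positive, DMSO 0.5% negative; run in parallel with 48 h PbLuc assay at 37 °C, 5% CO2; viability by CellTiter-Glo luminescence, normalized to controls.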
For `COc1ccc(Cl)cc1C(=O)NCc1cnn(C)c1C`, the cytotoxicity at 10 µM came to 6.81%.
The result for `CCC(CC)C(=O)N1CCN(Cc2nc3ccccc3c(=O)[nH]2)CC1` reads -17.6%; that for `CN(Cc1ccccc1C(F)(F)F)C(C(N)=O)c1ccccc1` (stereo not drawn), 13.2%; that for `COC(=O)c1ccc(NC(=O)CCNCc2ccco2)cc1`, -3.64%.
As for `CNC(=O)c1cc(C)n(-c2ccccc2)n1`, the cytotoxicity at 10 µM is -0.142%.
To `CC1=Nc2c(c(=O)[nH]n2C2CCCCC2)C(c2ccc(C(=O)O)cc2)S1` (stereo not drawn) belongs -7.92%.
The result for `Cc1ccc(S(=O)(=O)N2CCC(S(C)(=O)=O)CC2)cc1C` reads 2.59%.
The result for `N#Cc1cccc(N2CCCC3(CN(C(=O)NC4CC4)CCO3)C2)c1` (stereo not drawn) reads 12.1%; that for `CC(C)C(=O)N1CCC12CCCN(C(=O)c1ccccc1)C2` (stereo not drawn), 6.8%; that for `COCC(=O)N1CCn2c(Cn3cncn3)cnc2C1C` (stereo not drawn), 0.53%.
With `CN(C)CC1CSCCCN1C(=O)c1ccc(C(C)(C)C)cc1` (stereo not drawn), the cytotoxicity at 10 µM is 6.25%.
The result for `Cn1ncc(C(=O)N2CCN(C(=O)c3ccco3)CC2)c1Cl` reads 2.88%; that for `Cc1ccc(C)c(NC(=O)c2n[nH]c(-n3cnnc3)n2)c1`, 3.43%; that for `Cc1cncc(C2CCN(Cc3cnc(C)nc3)CC2)n1`, 5.38%.
To `Clc1ccc(OCCc2cc(C3CCN(c4ncccn4)C3)n[nH]2)cc1` (stereo not drawn) belongs 7.45%; to `Cn1ccc(C(=O)N2CCCC2c2[nH]ncc2C(N)=O)n1` (stereo not drawn), 15.3%; to `NC(=O)CN1CCCCC1c1nc(N)ncc1-c1cccc(F)c1` (stereo not drawn), -13.5%.
Take `Cc1cc(N(C)C)nc(C2(C)CCCN2C(=O)c2ccn(C)n2)n1` (stereo not drawn): the cytotoxicity at 10 µM was -1.06%.
The result for `Cc1cc(C2CCCN2Cc2nc(-c3ccco3)no2)on1` (stereo not drawn) reads 7.53%; that for `CC1COc2ccccc2N1C(=O)c1cscn1` (stereo not drawn), 11.5%; that for `COc1ccc(CNC(C)c2cnn(C)c2)cc1OC1CCCC1` (stereo not drawn), -0.734%.
In the case of `CS(=O)(=O)Cc1cccc(CNS(=O)(=O)c2ccc(F)c(F)c2)c1`, the cytotoxicity at 10 µM was 1.33%.
To `Cc1nnc(CNC(C)c2cc(C)c(F)c(C)c2)s1` (stereo not drawn) belongs -3.7%; to `Cc1nc(CN2CCCN(CC(=O)N(C)CCC#N)CC2)no1`, 6.28%; to `COCc1cccc(NCc2cccnc2)c1`, 4.16%.
To `CCc1nc(CN(C)C2CCN(Cc3ccc(Cl)s3)C2)no1` (stereo not drawn) belongs 9.41%; to `O=C(c1cn(-c2ccccc2C(F)(F)F)nn1)N1CCSCC1`, -0.111%; to `CC(NC(=O)NCCCn1cccn1)c1ccncc1` (stereo not drawn), 15.3%.
To `CC(C)CCN1CCN(C(=O)c2cccnc2-n2cncn2)CC1` belongs 6.37%.
As to `CCc1cc(NCc2cccnc2N2CCCCC2)n2ncnc2n1`, the cytotoxicity at 10 µM came out at 10.5%.
To `NC(=O)C1CCN(CCc2ccc(NCc3ccsc3)cc2)CC1` belongs 0.867%.
To `Cc1noc(C)c1CN(C)Cn1nccc1-c1cccnc1` belongs -0.532%; to `O=C(NCC1CCN(c2ccncc2)CC1)C(O)c1ccccc1` (stereo not drawn), 8.15%.
To `Cc1cccc(N2CCC(NCc3cnc(C4CCC4)s3)CC2)n1` belongs 6.08%; to `CC(C)=CCN1CCN(C(C)c2cccnc2)CC1` (stereo not drawn), -2.65%.
On to `COCCN(CCOC)c1ncccc1Cl`, for which the cytotoxicity at 10 µM came to 3.94%.
To `Cc1cc(S(=O)(=O)NCC(C)(O)CN(C)C)c(F)cc1F` (stereo not drawn) belongs 10%; to `CCC(C)(COc1ncccc1Cl)NCC(=O)Nc1ccc(Br)cn1` (stereo not drawn), -2.89%; to `CC(C)n1cnnc1C1CCCN(S(=O)(=O)c2c[nH]cn2)C1` (stereo not drawn), -6.6%.
The result for `CCc1nn(C)c2[nH]nc(NC(=O)c3cccnc3NC(C)C)c12` reads 3.07%.
In the case of `Cc1ccc(C)n1-c1c(C(=O)NCC(c2ccsc2)N(C)C)cnn1C` (stereo not drawn), the cytotoxicity at 10 µM turned out to be 17.1%.
For `COc1ccc(C(C)NCc2cnnn2C)cc1F` (stereo not drawn), the cytotoxicity at 10 µM is -9.72%.
The result for `O=C(CSCc1ccccn1)N(Cc1ccsc1)C1CC1` reads -9.8%; that for `CCC(C)(NCC(=O)N(c1ccccc1)C(C)C)c1nc(C)cs1` (stereo not drawn), 10.9%; that for `CC(C)c1cc(C(=O)N2CCN(Cc3ccsc3)CC2)n[nH]1`, 0.0711%.
To `CN(Cc1cnccn1)C(=O)c1ccnc(OC2CCC2)c1` belongs 0.0711%; to `CCN1Cc2ccccc2CC2(CCN(C(=O)N(C)C)CC2)C1=O`, 8.3%; to `Cc1occc1C(=O)N1CCC2(CCC2NC(=O)c2ccn(C)c2)CC1` (stereo not drawn), -1.75%.
The result for `Cc1ccc(CN2CC[C@H]3OCC[C@@H](c4nc(C)no4)[C@H]3C2)cc1` reads -6.95%; that for `COc1ccc(CN(CC2CCCO2)C(=O)CN2CCOC2=O)cc1` (stereo not drawn), -1.39%.
As for `CCc1nc(C)c(CC(=O)N2CCC3(CC2)OCCCC3O)c(=O)[nH]1` (stereo not drawn), the cytotoxicity at 10 µM worked out at 9.16%.
As to `Cc1ccc(C2(O)CCN(Cc3nnc(-c4cccnc4)o3)CC2)nc1`, the cytotoxicity at 10 µM was -7.77%.
On to `O=C(NCc1nnc2n1CCCC2)c1cn(-c2ccccc2)nn1`, for which the cytotoxicity at 10 µM is -2.12%.
As to `CCc1[nH]c2ccc(CNC(=O)c3cnc(N)nc3C)cc2c1C`, the cytotoxicity at 10 µM was -3.56%.
The result for `CC(C)=CCN1C[C@@H]2CN(C(=O)c3ccc(CO)cc3)C[C@]2(C(=O)O)C1` reads 2.21%; that for `Cc1cc(C)c2c(NCC3(O)CCCCC3)ncnc2n1`, -7.13%; that for `Cc1ccc(CSc2nc(N)cc(NCCC(=O)N3CCCC3)n2)cc1`, 1.87%.
The result for `CN(Cc1ccsc1)Cc1nc(-c2ccncc2)no1` reads 1.93%; that for `CN(C)CC1(O)CCN(C(=O)c2ccc(-n3cccn3)cc2Cl)C1` (stereo not drawn), -0.662%.
To `Cc1csc2c(=O)n(C(C)Cc3cccnc3)cnc12` (stereo not drawn) belongs 9.98%.
For the compound `CC(NS(C)(=O)=O)C(=O)N(C)Cc1cnn(-c2ccc(F)cc2)c1` (stereo not drawn), the cytotoxicity at 10 µM is -7.94%.
To `CCOCCN1CCC=C(C2c3nc[nH]c3CCN2C(C)=O)C1` (stereo not drawn) belongs -3.67%; to `CSCC[C@@H](CO)Nc1ccc(-c2nc(-c3ccccc3C)no2)cn1`, 3.77%.
The result for `CCN1CCc2[nH]cnc2C12CCN(C(=O)CCCn1cncn1)CC2` reads -19.2%; that for `O=C(Cc1cccc(O)c1)N1CCCC(OCc2cccnc2)C1` (stereo not drawn), 1.5%; that for `COc1ccc(-c2nc3c([nH]2)CCNC3C(=O)O)c2ccc(C)nc12` (stereo not drawn), 0.562%.
To `c1ccc(C2CCCN2C2CSCCSC2)nc1` (stereo not drawn) belongs -3.77%; to `CCC(Nc1cccc(OC)c1)C(=O)NCc1nc(C)cc(=O)[nH]1` (stereo not drawn), 4.91%; to `CC(C)CN1CCCn2nc(CNC(=O)OCc3ccccc3)cc2C1`, 1.04%.
On to `CNC(=O)C1CC(=O)N(c2cccc(F)c2)C1` (stereo not drawn), for which the cytotoxicity at 10 µM was 4.61%.
The result for `O=C(O)CC[C@@H]1CN(c2ccncc2)CC[C@@H]1N1CCOCC1` reads 0.0482%; that for `CC(Cn1cccn1)n1cnc2cccc(Cl)c2c1=O` (stereo not drawn), -5.41%.
For the compound `CCC(C(=O)NCc1ccncc1)N(c1cccc(C)c1)S(C)(=O)=O` (stereo not drawn), the cytotoxicity at 10 µM was -5.88%.
On to `CN(C)CC1(O)CCN(S(=O)(=O)c2ccc(F)cc2)C1` (stereo not drawn), for which the cytotoxicity at 10 µM was -3.09%.
Take `Cc1csc2c(=O)n3c(nc12)CCN(C(=O)c1cccnc1)CC3`: the cytotoxicity at 10 µM is -2.09%.
The result for `O=C(NC(Cc1ccsc1)c1nccs1)C1CCOCC1` (stereo not drawn) reads 1.9%.
The result for `Cc1cc(CN2CCN(C(=O)NC(C)Cn3ccnc3)CC2)on1` (stereo not drawn) reads -7.42%; that for `CC(NC(=O)NCc1ccoc1)c1ccc2c(c1)CCC(=O)N2` (stereo not drawn), -1.12%; that for `OCCn1cc(CN2CCN(CCOc3ccccc3F)CC2)cn1`, -5.72%.
Take `CCc1nc(C2CCCN(C(=O)c3cccc4c3ccn4C)C2)no1` (stereo not drawn): the cytotoxicity at 10 µM is -14.4%.
To `Cn1cnc2c1CCN(Cc1ccc(C(=O)N3CCCC3)cc1)C2` belongs -8.62%.
The result for `COc1ccsc1C(=O)N1CCCC(n2nc(C)nc2C)C1` (stereo not drawn) reads -3.69%; that for `Cc1cccc(C2(CNC(=O)CCN3C(=O)CCC3=O)CCCC2)c1`, -7.59%.
As to `Cc1cc(C2CCCN(CCCNS(C)(=O)=O)C2)n[nH]1` (stereo not drawn), the cytotoxicity at 10 µM was -5.2%.
On to `c1ccc(Cn2cncn2)c(CNCC2CNc3ccnn3C2)c1` (stereo not drawn), for which the cytotoxicity at 10 µM was -3.61%.
The result for `CCn1cnnc1CNC(=O)N(C)Cc1ccc(F)c(F)c1` reads -11.4%.
The result for `Cc1ccccc1CN1CCCN(C2CCOC2=O)CC1` (stereo not drawn) reads -3.09%; that for `Cc1ccc(-c2nc(CN3CCn4c(nnc4C4CC4)C3)cs2)o1`, -0.215%; that for `Cc1sc2c(C3CCCNC3)nc(Nc3cccc(F)c3)n2c1C` (stereo not drawn), 1.24%.
To `CN(C)CC1COCCN1C(=O)C1(c2cccs2)CCCC1` (stereo not drawn) belongs -9.52%; to `CN(C)CCOCc1nnc2n1CCN(CC1CC1)CC2`, -4.87%; to `CCOCC1CN(C(=O)c2cc(C)oc2C)Cc2c1cnn2C` (stereo not drawn), 9.64%.
As for `CNC(=O)COC1COC2(CCN(c3cnccn3)CC2)C1` (stereo not drawn), the cytotoxicity at 10 µM is -8.44%.
To `CN(C)CCN1CCCC12CCCN(Cc1ccco1)C2` (stereo not drawn) belongs 10.3%.
The result for `O=S(=O)(NC1CCC12CCN(CC1CCOCC1)CC2)c1ccccc1` (stereo not drawn) reads -1.34%.
To `Cc1oncc1C(=O)NCc1cc(=O)n2c(n1)CN(CC1CC1)CCC2` belongs -4.5%; to `CN1CCN(Cc2cn3c(n2)CNCC3)CC1`, 7.85%.
For `Cc1ccc(N2CCC3(CCN(C(=O)c4ccsc4)C3)CC2)nn1`, the cytotoxicity at 10 µM was -0.0395%.
